Drawing on ChEMBL document CHEMBL1156778, “Synthesis and structure-activity studies of biphenyl analogues of the tuberculosis drug (6S)-2-nitro-6-{[4-(trifluoromethoxy)benzyl]oxy}-6,7-dihydro-5H-imidazo[2,1-b][1,3]oxazine (PA-824)” (J Med Chem, 2010), this text covers MIC and IC50 for 36 compounds.

The subject of experiment [1] is Mycobacterium tuberculosis. The experiment is described as follows: Antitubercular activity against Mycobacterium tuberculosis H37Rv in anaerobic condition after 7 days by low oxygen recovery assay. To be noted: 168 h. The class given is functional.
The next experiment deals with Vero. The experiment is described as follows: Cytotoxicity against african green monkey Vero cells after 72 hrs by MTS assay. Format: cell-based. To be noted: Chlorocebus sabaeus. The method, boiled down:
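VERO cells (CCL-81), 72 h exposure, tetrazolium dye read-out.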

The subject of experiment [2] is Mycobacterium tuberculosis. The experiment is described as follows: Antitubercular activity against Mycobacterium tuberculosis H37Rv in aerobic condition after 7 days by microplate alamar blue assay. The class given is functional. To be noted: 168 h. The method, boiled down: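 M. tuberculosis H37Rv, replicating culture; 8-day microplate assay with Alamar blue added on day 7 to read growth. […] Mean of at least two independent determinations ± SD.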
For orientation: The colour change of resazurin is a common sign of viable cells or microbes.

In brackets after ≈: the same amount, converted by molar mass.

On to `O=[N+]([O-])c1cn2c(n1)OC[C@@H](OCc1cccc(-c3cccc(OC(F)(F)F)c3)c1)C2`, for which the MIC in experiment [1] amounted to 3.5 µM (≈ 1.52 µg/mL); in experiment [2], 0.4 µM (≈ 0.174 µg/mL). In addition, the IC50 with Vero is more than 125 µM.
As to `O=[N+]([O-])c1cn2c(n1)OC[C@@H](OCc1cccc(-c3cccc(C(F)(F)F)c3)c1)C2`, the MIC in experiment [1] is 2.9 µM (≈ 1.22 µg/mL); in experiment [2] it was 0.34 µM (≈ 0.143 µg/mL). The compound also gave an IC50 in the experiment with Vero of more than 125 µM.
For `CSc1cccc(-c2cccc(CO[C@@H]3COc4nc([N+](=O)[O-])cn4C3)c2)c1` the same measures were 1.4 µM (≈ 0.556 µg/mL), 0.07 µM (≈ 0.0278 µg/mL) and more than 125 µM.
For `Cc1cccc(C)c1-c1ccc(CO[C@@H]2COc3nc([N+](=O)[O-])cn3C2)cc1` the same measures were 0.93 µM (≈ 0.353 µg/mL), 0.39 µM (≈ 0.148 µg/mL) and more than 125 µM.
For `O=[N+]([O-])c1cn2c(n1)OC[C@@H](OCc1ccc(-c3ccc(CO)cc3)cc1)C2` the same measures were 3.7 µM (≈ 1.41 µg/mL), 0.54 µM (≈ 0.206 µg/mL) and more than 125 µM.
On to `O=[N+]([O-])c1cn2c(n1)OC[C@@H](OCc1cccc(-c3ccc(OCCCO)cc3)c1)C2`, for which the MIC in experiment [1] is 1.5 µM (≈ 0.638 µg/mL); in experiment [2], 0.36 µM (≈ 0.153 µg/mL). The compound also yielded an IC50 with Vero of more than 125 µM.
For `CSc1cccc(-c2ccccc2CO[C@@H]2COc3nc([N+](=O)[O-])cn3C2)c1` the same measures were 3.2 µM (≈ 1.27 µg/mL), 0.81 µM (≈ 0.322 µg/mL) and more than 125 µM.
For `CS(=O)(=O)c1ccc(-c2ccc(CO[C@@H]3COc4nc([N+](=O)[O-])cn4C3)cc2)cc1` the same measures were 14 µM (≈ 6.01 µg/mL), 0.67 µM (≈ 0.288 µg/mL) and more than 125 µM.
For `Nc1ccc(-c2ccc(CO[C@@H]3COc4nc([N+](=O)[O-])cn4C3)cc2)cc1` the same measures were 1.9 µM (≈ 0.696 µg/mL), 0.49 µM (≈ 0.18 µg/mL) and more than 125 µM.
In the case of `O=[N+]([O-])c1cn2c(n1)OC[C@@H](OCc1ccc(-c3cccc(C(F)(F)F)c3)cc1)C2`, the values for the MIC in experiment [1] and in experiment [2] were 1.3 µM (≈ 0.545 µg/mL) and 0.067 µM (≈ 0.0281 µg/mL), respectively. This compound also gave an IC50 in the experiment with Vero of more than 125 µM.
For `CSc1ccccc1-c1ccc(CO[C@@H]2COc3nc([N+](=O)[O-])cn3C2)cc1` the same measures were 1.4 µM (≈ 0.556 µg/mL), 0.087 µM (≈ 0.0346 µg/mL) and more than 125 µM.
For `O=[N+]([O-])c1cn2c(n1)OC[C@@H](OCc1ccc(-c3cccc(OC(F)(F)F)c3)cc1)C2` the same measures were 1.4 µM (≈ 0.61 µg/mL), 0.077 µM (≈ 0.0335 µg/mL) and more than 125 µM.
Take `O=[N+]([O-])c1cn2c(n1)OC[C@@H](OCc1ccc(-c3ccc(OCCCO)cc3)cc1)C2`: the values for the MIC in experiment [1] and in experiment [2] were 2.2 µM (≈ 0.936 µg/mL) and 0.6 µM (≈ 0.255 µg/mL), respectively. Besides, in the experiment with Vero, the IC50 was more than 125 µM.
For `O=[N+]([O-])c1cn2c(n1)OC[C@@H](OCc1ccc(-c3ccccc3C(F)(F)F)cc1)C2` the same measures were 1.6 µM (≈ 0.671 µg/mL), 0.077 µM (≈ 0.0323 µg/mL) and more than 125 µM.
As for `COc1cccc(OC)c1-c1ccc(CO[C@@H]2COc3nc([N+](=O)[O-])cn3C2)cc1`, the MIC was determined as 1 µM (≈ 0.411 µg/mL) in experiment [1] and 0.31 µM (≈ 0.128 µg/mL) in experiment [2]. For the same compound, the IC50 in the experiment on Vero is more than 125 µM.
Regarding `CSc1cccc(-c2ccc(CO[C@@H]3COc4nc([N+](=O)[O-])cn4C3)cc2)c1`, the figures for the MIC in experiment [1] and in experiment [2] were 0.95 µM (≈ 0.378 µg/mL) and 0.077 µM (≈ 0.0306 µg/mL), respectively. Besides, in the experiment on Vero, the IC50 is more than 125 µM.
For `COc1cc(OC)cc(-c2ccc(CO[C@@H]3COc4nc([N+](=O)[O-])cn4C3)cc2)c1` the same measures were 0.79 µM (≈ 0.325 µg/mL), 0.28 µM (≈ 0.115 µg/mL) and more than 125 µM.
For `O=[N+]([O-])c1cn2c(n1)OC[C@@H](OCc1cccc(-c3ccccc3OC(F)(F)F)c1)C2` the same measures were 3.3 µM (≈ 1.44 µg/mL), 0.46 µM (≈ 0.2 µg/mL) and more than 125 µM.
For `O=[N+]([O-])c1cn2c(n1)OC[C@@H](OCc1cccc(-c3cccc(O)c3)c1)C2` the same measures were 3.7 µM (≈ 1.36 µg/mL), 0.3 µM (≈ 0.11 µg/mL) and more than 125 µM.
On to `Cc1cc(-c2ccc(CO[C@@H]3COc4nc([N+](=O)[O-])cn4C3)cc2)cc(C)c1O`, for which the MIC in experiment [1] worked out at 1.5 µM (≈ 0.593 µg/mL); in experiment [2] it was 0.3 µM (≈ 0.119 µg/mL). Further, the IC50 with Vero is more than 125 µM.
For `O=[N+]([O-])c1cn2c(n1)OC[C@@H](OCc1cccc(-c3ccc(F)cc3)c1)C2` the same measures were 3.8 µM (≈ 1.4 µg/mL), 0.077 µM (≈ 0.0284 µg/mL) and more than 125 µM.
For `O=[N+]([O-])c1cn2c(n1)OC[C@@H](OCc1ccccc1-c1cccc(F)c1)C2` the same measures were 3 µM (≈ 1.11 µg/mL), 0.62 µM (≈ 0.229 µg/mL) and more than 125 µM.
For `O=[N+]([O-])c1cn2c(n1)OC[C@@H](OCc1ccc(-c3ccc(C(F)(F)F)c(Cl)c3)cc1)C2` the same measures were 0.97 µM (≈ 0.44 µg/mL), 0.06 µM (≈ 0.0272 µg/mL) and more than 125 µM.
On to `O=[N+]([O-])c1cccc(-c2ccc(CO[C@@H]3COc4nc([N+](=O)[O-])cn4C3)cc2)c1`, for which the MIC in experiment [1] worked out at 0.76 µM (≈ 0.301 µg/mL); in experiment [2], 0.13 µM (≈ 0.0515 µg/mL). In the experiment with Vero, this compound came in with an IC50 of more than 125 µM.
With `CC(C)Oc1ccc(-c2ccc(CO[C@@H]3COc4nc([N+](=O)[O-])cn4C3)cc2)cc1`, the MIC is 3.8 µM (≈ 1.56 µg/mL) in experiment [1] and 0.25 µM (≈ 0.102 µg/mL) in experiment [2]. This compound also displayed an IC50 in the experiment on Vero of more than 125 µM.
For `COc1cccc(-c2ccc(CO[C@@H]3COc4nc([N+](=O)[O-])cn4C3)cc2)c1` the same measures were 1.9 µM (≈ 0.725 µg/mL), 0.27 µM (≈ 0.103 µg/mL) and more than 125 µM.
Regarding `O=[N+]([O-])c1cn2c(n1)OC[C@@H](OCc1ccc(-c3cccc(OCCCO)c3)cc1)C2`, the MIC in experiment [1] worked out at 3.2 µM (≈ 1.36 µg/mL); in experiment [2], 0.18 µM (≈ 0.0766 µg/mL). Also, in the experiment with Vero, the IC50 is more than 125 µM.
For `O=Cc1ccc(-c2ccc(CO[C@@H]3COc4nc([N+](=O)[O-])cn4C3)cc2)cc1` the same measures were 1 µM (≈ 0.379 µg/mL), 0.2 µM (≈ 0.0759 µg/mL) and more than 125 µM.
For `O=[N+]([O-])c1cn2c(n1)OC[C@@H](OCc1cccc(-c3ccc(OC(F)(F)F)cc3)c1)C2` the same measures were 2.2 µM (≈ 0.958 µg/mL), 0.11 µM (≈ 0.0479 µg/mL) and more than 125 µM.
Turning to `O=[N+]([O-])c1cn2c(n1)OC[C@@H](OCc1ccc(-c3ccccc3Cl)cc1)C2`, the results for the MIC in experiment [1] and in experiment [2] were 1.5 µM (≈ 0.579 µg/mL) and 0.15 µM (≈ 0.0579 µg/mL), respectively. The compound also yielded an IC50 in the experiment on Vero of more than 125 µM.
As for `O=[N+]([O-])c1cn2c(n1)OC[C@@H](OCc1cccc(-c3cccc(F)c3)c1)C2`, the MIC came out at 2.7 µM (≈ 0.997 µg/mL) in experiment [1] and 0.18 µM (≈ 0.0665 µg/mL) in experiment [2]. Further, the concentration for half-maximal inhibition (IC50) in the experiment with Vero was more than 125 µM.
For `COc1ccc(-c2cccc(CO[C@@H]3COc4nc([N+](=O)[O-])cn4C3)c2)cc1F` the same measures were 2.2 µM (≈ 0.879 µg/mL), 0.19 µM (≈ 0.0759 µg/mL) and more than 125 µM.
Take `O=[N+]([O-])c1cn2c(n1)OC[C@@H](OCc1ccc(-c3cccc(-c4ccccc4)c3)cc1)C2`: the MIC in experiment [1] was determined as 0.88 µM (≈ 0.376 µg/mL); in experiment [2] it was 0.31 µM (≈ 0.133 µg/mL). This compound displayed an IC50 with Vero of more than 125 µM.
Take `CC(=O)c1ccc(-c2cccc(CO[C@@H]3COc4nc([N+](=O)[O-])cn4C3)c2)cc1`: the minimum inhibitory concentration (MIC) in experiment [1] is 1.9 µM (≈ 0.747 µg/mL); in experiment [2] it was 0.3 µM (≈ 0.118 µg/mL). The IC50 with Vero was more than 125 µM.
For `COc1cc(C)c(-c2ccc(CO[C@@H]3COc4nc([N+](=O)[O-])cn4C3)cc2)c(C)c1` the same measures were 0.94 µM (≈ 0.385 µg/mL), 0.58 µM (≈ 0.237 µg/mL) and more than 125 µM.
For the compound `CSc1ccc(-c2cccc(CO[C@@H]3COc4nc([N+](=O)[O-])cn4C3)c2)cc1`, the values for the MIC in experiment [1] and in experiment [2] were 0.93 µM (≈ 0.37 µg/mL) and 0.095 µM (≈ 0.0378 µg/mL), respectively. The IC50 in the experiment on Vero was more than 125 µM.

In general, MIC refers to the smallest concentration in the dilution series that meets the test's criterion for growth inhibition. As a reminder, the IC50 is the concentration at which inhibition is half-maximal.
